An excerpt weighted towards active compounds, which were near 5.4% of everything screened.
PostGolgi ctrl = inhibits growth of the yeast control strain; efflux-deficient yeast background strain, growth absorbance A615, 16 h; inhibition, % at 10 µM; actives 5% (n = 98,000); AID 738
PostGolgi yeast = growth inhibition of a yeast mutant, post-Golgi transport screen. inhibition, % at 10 µM. post-Golgi transport phenotypic cell assay. AID 739. actives 0.9% (n = 98,000);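 also: yeast cells grown in 1536-well plates; yeast grown about 18 h at 30C before absorbance read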
Ecoli tolC = blocks growth of E. coli BW25113 tolC mutant. OD615. growth inhibition, % at 10 µM (by protocol). actives 2.2% (n = 65,000);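 active = growth inhibition at or above a cutoff equal to the mean over every tested compound plus 3 SD, cut at about 60% in these data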;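 also: growth measured after 20 h incubation at 37 °C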
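System: E. coli ΔtolC::kan strain BW25113; Buffer or medium: LB broth supplemented with 50 µg/mL kanamycin; Compound: 10 µM final, single dose; Incubation: bacterial growth with compound for 20 h at 37 °C; Signal: A615 absorbance measurement; Evaluation: growth inhibition in percent.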
PLAP act = activates human placental alkaline phosphatase; actives 1.2% (n = 96,000); purified PLAP enzyme, luminescent substrate read-out; active compounds read high; P05187; activation fold at 20 µM; in the data active = activation fold above about 2
Target sequence (P05187 whole entry, looked up): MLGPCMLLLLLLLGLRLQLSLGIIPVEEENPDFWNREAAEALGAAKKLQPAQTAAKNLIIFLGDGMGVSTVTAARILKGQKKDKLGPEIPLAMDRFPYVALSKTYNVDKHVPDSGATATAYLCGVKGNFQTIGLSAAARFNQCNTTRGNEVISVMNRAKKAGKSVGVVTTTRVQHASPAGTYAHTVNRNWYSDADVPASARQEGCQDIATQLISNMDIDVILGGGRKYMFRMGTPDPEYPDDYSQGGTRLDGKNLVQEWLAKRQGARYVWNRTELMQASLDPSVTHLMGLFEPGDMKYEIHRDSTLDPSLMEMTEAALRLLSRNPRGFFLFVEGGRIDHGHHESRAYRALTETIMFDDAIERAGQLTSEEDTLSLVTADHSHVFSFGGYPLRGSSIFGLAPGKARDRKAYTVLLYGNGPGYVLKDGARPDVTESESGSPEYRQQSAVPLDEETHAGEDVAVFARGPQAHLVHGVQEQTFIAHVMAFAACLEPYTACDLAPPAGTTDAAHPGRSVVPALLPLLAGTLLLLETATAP
HePTP inh = inhibitors of human HePTP phosphatase; P35236; inhibition, % at 20 µM; recombinant HePTP phosphatase activity, OD absorbance; AID 521; actives 0.64% (n = 110,000); in the data active = inhibition above about 50%
E coli WT exp = growth inhibitors of E. coli BW25113 wild type. growth inhibition, % at 100 µM. actives 0.15% (n = 98,000). OD600 absorbance;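 active = growth inhibition above about 50% at one test dose, limit read from the data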;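 also: growth measured after 20 h incubation at 37 °C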
Numbers stand for hits. Rule as the data show it, unless noted: active = inhibition above about 30%; inactive = the rest.

For CN(C)CCNC(=O)Cn1nc(C(F)F)cc1C1CC1 the results were PostGolgi ctrl 31.6, PostGolgi yeast inactive, Ecoli tolC inactive, PLAP act inactive, HePTP inh inactive and E coli WT exp inactive.
CC1SC(c2ccccc2)N(CCc2ccccc2)C1=O (stereo not given) was read as HePTP inh inactive.
Screening S=C(Nc1ccccc1)Nc1ccc(Oc2ccccc2)cc1 returned HePTP inh inactive.
Screening CCC(=O)c1cc(F)c(N2CCN(S(=O)(=O)c3ccc(C)cc3)CC2)cc1C returned PostGolgi ctrl 35.0, PostGolgi yeast inactive, Ecoli tolC inactive, PLAP act inactive, HePTP inh inactive and E coli WT exp inactive.
`Cc1c(-c2ccc(Cl)cc2Cl)nc2ccccc2c1C(=O)O` gave HePTP inh inactive.
For CCOC(=O)C(NC(C)=O)(Nc1ccc(F)cc1)C(F)(F)F (stereo not given) the results were PostGolgi ctrl inactive, PostGolgi yeast inactive, Ecoli tolC inactive, PLAP act inactive, HePTP inh inactive and E coli WT exp inactive.
NC1=NC(=O)C(CC(=O)Nc2ccc(C(=O)O)cc2)S1 (stereo not given) was read as HePTP inh inactive.
For C#CCOc1nc(Nc2ccc([N+](=O)[O-])cc2)nc(OCC#C)n1 the results were HePTP inh inactive.
Screening c1ccc(-c2nc(-c3ccccn3)no2)cc1 returned HePTP inh inactive.
For CCCCCC(=O)N1CCCC(c2nc(-c3ccc(OC)cc3)no2)C1 (stereo not given) the results were PostGolgi ctrl inactive, PostGolgi yeast inactive, PLAP act inactive and E coli WT exp inactive.
For O=C(O)CN(c1ccc(Cl)c(C(F)(F)F)c1)S(=O)(=O)c1ccccc1 the results were HePTP inh inactive.
For CCOC(=O)C(Sc1n[nH]c(N)n1)c1ccccc1 (stereo not given) the results were PostGolgi ctrl inactive, PostGolgi yeast inactive, PLAP act inactive and E coli WT exp inactive.
For Cc1cc(C)nc(SCC(=O)Nc2ccc(N3CCOCC3)c(Cl)c2)n1 the results were PostGolgi ctrl inactive, PostGolgi yeast inactive, Ecoli tolC inactive, PLAP act inactive, HePTP inh inactive and E coli WT exp inactive.
Screening Cc1ccc(C(=O)Nc2ccc(-c3nc4cc5ccccc5cc4[nH]3)cc2)cc1[N+](=O)[O-] returned HePTP inh 56.
Screening Nn1c(Nc2ccccc2)nc2sc3c(c2c1=O)CCC3 returned PostGolgi ctrl 31, PostGolgi yeast inactive, Ecoli tolC inactive, PLAP act inactive, HePTP inh inactive and E coli WT exp inactive.
For COc1ccc(S(=O)(=O)NCc2ccco2)c2ccccc12 the results were PostGolgi ctrl 34.4, PostGolgi yeast inactive, Ecoli tolC inactive, PLAP act inactive, HePTP inh inactive and E coli WT exp inactive.
`Cc1cccc(Oc2ncc(-c3ccc(Cl)cc3)cn2)c1C` gave PostGolgi ctrl 35.9, PostGolgi yeast inactive, PLAP act inactive and E coli WT exp inactive.
Screening O=C(NCCCN1CCOCC1)c1ccc(Cl)cc1 returned HePTP inh inactive.
Screening CCOc1cc([N+](=O)[O-])cc(/C=C2\SC(=S)N(C)C2=O)c1O returned HePTP inh 65.6.
Screening COc1ccc(NC(=O)COc2ccc(Br)cc2C(C)(C)C)c(OC)c1 returned HePTP inh inactive.
`COc1ccc(C(C)=O)cc1CSc1nc2cc(Cl)ccc2o1` gave PostGolgi ctrl 47, PostGolgi yeast inactive, PLAP act inactive and E coli WT exp inactive.
Screening Clc1ccc2nc(-c3ccc(Br)s3)cn2c1 returned PostGolgi ctrl 31, PostGolgi yeast inactive, PLAP act inactive and E coli WT exp inactive.
Screening O=C(CCNS(=O)(=O)c1ccc(Br)s1)N1CCCCC1 returned PostGolgi ctrl inactive, PostGolgi yeast inactive, Ecoli tolC inactive, PLAP act inactive, HePTP inh inactive and E coli WT exp inactive.
COc1ccc(/C=C2\C(=O)NC(=O)N(c3cccc(Br)c3)C2=O)c(OC)c1 was read as HePTP inh inactive.
Cc1nn(CCC(=O)NNC(=S)NCC(C)C)c(C)c1Br was read as PostGolgi ctrl inactive, PostGolgi yeast inactive, PLAP act 2.5 and E coli WT exp inactive.
For CCOC(=O)C1CCN(C(c2cccnc2)c2c(NC(=O)c3ccco3)sc(C)c2C)CC1 (stereo not given) the results were PostGolgi ctrl inactive, PostGolgi yeast inactive, Ecoli tolC 76.6, PLAP act inactive, HePTP inh inactive and E coli WT exp inactive.

Source: PubChem
